One assay has as its system MEFs. The assay can be described thus: Western blot for ATF4 in MEFs. It is filed as cell-based, mouse. The note with it: 1 μM, 6 hours. In general terms: In western blotting, separated proteins are transferred to a membrane and probed.
The next assay deals with HTS cells. As to the kind of experiment: Mitochondrial membrane potential. It is filed as cell-based, mouse. The note with it: 1 μM, 10 minutes. An outline of the steps: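 HTS cells were exposed for 10 minutes to DMSO, test compound, FCCP, rotenone, antimycin A or oligomycin A, then mitochondrial membrane potential was quantified. Mean ± SD; n = 3 (FCCP, rotenone) or 4 (others).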

Experimental findings from publication PMC6655586 (Nature, 2019) are described below.

Regarding `C=C(C)[C@H]1Cc2c(ccc3c2O[C@@H]2COc4cc(OC)c(OC)cc4[C@@H]2C3=O)O1` [rotenone], the ATF4 induction entry with MEFs is given as “ATF4 induction”. Further, in the assay with HTS cells, the “acute change of mitochondrial membrane potential” value is recorded as “acute reduction of membrane potential”.
In the case of `CCCCCC[C@H]1C(=O)O[C@H](C)[C@H](NC(=O)c2cccc(NC=O)c2O)C(=O)O[C@@H](C)[C@@H]1OC(=O)CC(C)C` [antimycin A], in the assay with MEFs, the ATF4 induction result is on record as “ATF4 induction”. Also, the “acute change of mitochondrial membrane potential” value in the assay on HTS cells was “acute reduction of membrane potential”.
Taken in the same sequence, the figures for oligomycin A were “ATF4 induction” and “acute increase in mitochondrial membrane potential”.
